# Paper PMC9653265 (Journal of medicinal chemistry, 2022)
# Columns and labels:
# [1] = tested on: mouse middle cerebral artery occlusion (MCAO) model of ischemic stroke; conditions: mice, 1 mg/kg/day × 3 days, administered 4 h after onset of stroke; cited from earlier work
# [2] = tested on: 45 receptors, channels, and transporters; test: PDSP off-target binding screen at 45 receptors, channels and transporters; conditions: at 10 μM
# [3] = tested on: P2X7R; conditions: cited from earlier work
# [4] = tested on: mP2X4R; conditions: cited from earlier work
# [5] = target: T1, hP2X1R (Homo sapiens, UniProt P51575); test: cell-based; conditions: CHO-K1, read-out: hP2X1R % inhib.
# T1 sequence (P51575 1-399): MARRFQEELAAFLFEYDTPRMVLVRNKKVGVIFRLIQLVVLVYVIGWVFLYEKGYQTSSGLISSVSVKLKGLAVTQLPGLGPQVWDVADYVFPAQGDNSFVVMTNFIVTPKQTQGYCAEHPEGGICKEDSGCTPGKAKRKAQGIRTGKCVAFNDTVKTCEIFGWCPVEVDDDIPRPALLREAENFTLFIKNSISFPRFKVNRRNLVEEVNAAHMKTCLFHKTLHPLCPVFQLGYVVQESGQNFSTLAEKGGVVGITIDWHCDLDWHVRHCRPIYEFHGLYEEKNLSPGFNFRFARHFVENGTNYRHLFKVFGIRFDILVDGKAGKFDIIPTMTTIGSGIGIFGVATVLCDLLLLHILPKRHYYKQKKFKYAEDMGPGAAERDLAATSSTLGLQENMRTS
# [6] = tested on: mouse middle cerebral artery occlusion (MCAO) model of ischemic stroke; test: MCAO ischemic stroke model, cerebral infarct volume; format: in vivo
# [7] = tested on: mouse middle cerebral artery occlusion (MCAO) model of ischemic stroke; test: Open-field test after MCAO; format: in vivo; conditions: middle-aged mice after MCAO; vs vehicle; over 4 weeks
# Procedure, shortened: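 The model used 60 min right MCAO in middle-aged male and female C57BL/6 mice. Test compound or PBS vehicle was infused by osmotic minipump for 3 days. Testing was at baseline and on post-MCAO days 2, 7, 14, 21 and 28. Mice started from a corner of a 16″ acrylic box and explored ~10 min. Total photobeam breaks and center-zone break percentage were recorded. This test preceded rotarod by 1 h. Data are mean ± S.D.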
# [8] = tested on: mouse middle cerebral artery occlusion (MCAO) model of ischemic stroke; test: Rotarod test after MCAO; format: in vivo; conditions: middle-aged mice after MCAO; 4–40 rpm, 5 min; over 4 weeks
# Procedure, shortened: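 Middle-aged male and female C57BL/6 mice underwent 60 min right MCAO. They received test compound or PBS by osmotic minipump for 3 days. Rotarod was done at baseline and on post-MCAO days 2, 7, 14, 21 and 28, 1 h after open-field testing. The rod accelerated 4–40 rpm over 5 min. Each mouse had two trials 30 min apart, and mean latency to fall (s) was used. Data are mean ± S.D.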
# [9] = tested on: mouse middle cerebral artery occlusion (MCAO) model of ischemic stroke; test: Novel Object Recognition Task; format: in vivo; conditions: middle-aged mice, 4 weeks after MCAO; dose of 3 mg/kg; p < 0.05 vs Veh
# [10] = tested on: primary human monocyte-derived macrophages; test: Calcium influx assay on human monocyte-derived macrophages; format: cell-based; conditions: ATP 50 μM, 15 min pretreatment
# Procedure, shortened: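 Monocytes came from fresh whole blood of healthy donors. They were matured 5–7 days in RPMI with GM-CSF (5 ng/mL), then seeded at 10^4 cells/dish for ≥24 h. Cells were loaded with Calbryte 590 AM for 60 min in HBSS/HEPES and washed. They were pretreated 15 min with test compound (0, 0.1, 0.3, 0.6, 1, 3 μM), then stimulated with ATP 50 μM. Confocal images were taken every 6 s for up to 4 min, and peak Ca2+ amplitude was quantified.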
# [11] = young adult male mice (8–12 weeks), doses of 1.5 and 3.0 mg/kg/day × 3 days continuous infusion (Alzet minipump), 3 days after stroke, vs Veh
# [12] = young adult male mice, 5 mg/kg/day × 3 days continuous infusion, 3 days after stroke, vs Veh
compound,measurement,setting,value
"O=C1CN=C(c2cccc(Br)c2)c2oc3ccccc3c2N1 [Compound 3, 5-(3-bromophenyl)-1,3-dihydro-2H-benzofuro[3,2-e][1,4]diazepin-2-one]",stroke infarct size,[1],reduced
"O=C1CC(=O)N(c2cccc(-c3noc(=S)[n-]3)c2)c2ccc3ccccc3c2N1.[Na+] [Compound 5, 5-(3-(5-Thioxo-4,5-dihydro-1,2,4-oxadiazol-3-yl)phenyl)-1,5-dihydro-2H-naphtho[1,2-b][1,4]diazepine-2,4(3H)-dione]","off-target binding at 45 receptors, channels, and transporters",[2],no significant interactions
same,activity at the P2X7R,[3],inactive
same,potency in blocking mP2X4R effects in vitro compared with hP2X4R,[4],as potent
"CCN(CC)CC.O=C1CC(=O)N(c2cccc(-c3noc(=S)[nH]3)c2)c2cc(Br)c3ccccc3c2N1 [Compound 21d, 7-Bromo-5-(3-(5-thioxo-4,5-dihydro-1,2,4-oxadiazol-3-yl)-phenyl)-1,5-dihydro-2H-naphtho[1,2-b][1,4]diazepine-2,4(3H)-dione]","off-target binding at 45 receptors, channels, and transporters",[2],no significant interactions
"CC(=O)NCc1ccc2ccc3c(c2c1)NC(=O)CC(=O)N3c1cccc(-c2noc(=S)[nH]2)c1 [Compound 21i, N-((2,4-Dioxo-5-(3-(5-thioxo-4,5-dihydro-1,2,4-oxadiazol-3-yl)-phenyl)-2,3,4,5-tetrahydro-1H-naphtho[1,2-b][1,4]diazepin-10-yl)-methyl)acetamide]",inhibition at 30 µM,[5],≤ 31%
"CCN(CC)CC.O=C1CC(=O)N(c2ccnc(-c3noc(=S)[nH]3)c2)c2ccc3ccccc3c2N1 [Compound 21u, 5-(2-(5-Thioxo-4,5-dihydro-1,2,4-oxadiazol-3-yl)pyridin-4-yl)-1,5-dihydro-2H-naphtho[1,2-b][1,4]diazepine-2,4(3H)-dione]",effective dose in murine MCAO ischemic stroke model,[6]; neuroprotective and neuro-rehabilitative properties,1.5 mg/kg
same,cortical infarct volume,[6]; [11],significantly reduced
same,total hemispheric infarct volume,[6]; [11],significantly reduced
same,"total exploratory behavior (total beam breaks, open-field task)",[7],did not show any differences
same,motor coordination and balance (rotarod),[8],did not improve
same,learning and memory function (NORT),[9],significant retention of memory
same,inhibition of ATP-induced increase in calcium influx,[10]; HMDM of healthy subjects,dose-dependent (0–3 μM) inhibition
same,doses giving a significant decrease of the peak Ca2+ amplitude,[10]; vs ATP only,≥ 0.6 µM
"O=C1CC(=O)N(c2cccc(-c3noc(=S)[nH]3)n2)c2ccc3ccccc3c2N1 [Compound 21v, 5-(6-(5-Thioxo-4,5-dihydro-1,2,4-oxadiazol-3-yl)pyridin-2-yl)-1,5-dihydro-2H-naphtho[1,2-b][1,4]diazepine-2,4(3H)-dione]",inhibition at 30 µM,[5],≤ 31%
Cc1ccc2c3c(ccc2c1)N(c1cccc(-c2noc(=S)[n-]2)c1)C(=O)CC(=O)N3.[Na+] [Compound 22c],"off-target binding at 45 receptors, channels, and transporters",[2],no significant interactions
same,cortical infarct volume,[6]; [12],not significant
same,striatal infarct volume,[6]; [12],not significant
same,total hemispheric infarct volume,[6]; [12],moderate but significant decrease
